{"source": "ChEMBL document CHEMBL1955718", "about": "“Discovery of new orally effective analgesic and anti-inflammatory hybrid furoxanyl N-acylhydrazone derivatives” (Bioorg Med Chem, 2012)", "key": {"[1]": {"test": "Solubility of the compound in soybean lipoxygenase assay buffer at pH 7.4 at >50 uM", "format": "physicochemical"}, "HT-29 [2]": {"test_system": "HT-29", "test": "Inhibition of TNFalpha-induced NF-kappaB activation expressed in human HT-29 cells coexpressing hrGFP at 100 uM after 24 hrs by propidium iodide staining-based flow cytometric analysis relative to control", "format": "cell-based", "in_short": "(§1)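 HT-29 cells stably expressing NF-κB-driven hrGFP given compound (DMSO <0.5%) for 2 h at the maximum non-cytotoxic concentration, then TNF-α at 3 ng/mL final for 18–24 h. Cells trypsinised and stained with propidium iodide; 5000 events gated on FSC/SSC. The %GFP-positive among PI-excluding live cells is normalised to TNF-α/DMSO control, ± SD.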"}, "[3]": {"test": "Cytotoxicity against human HT-29 cells expressing NF-kappaB-hrGFP assessed as highest non-cytotoxic dose for 100% cell survival after 24 hrs by MTT assay", "format": "cell-based", "details": "read-out: Activity", "in_short": "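HT-29 cells stably carrying pNF-κB-hrGFP, seeded at 0.5 × 10^6/mL in DMEM with 10% FBS, grown 24 h at 37 °C, 5% CO2. Compounds added in DMSO (<0.5% v/v final) at 12.5–400 µM for 24 h. Viability by MTT reduction (2 h), formazan dissolved in DMSO/glycine buffer, read at 560 nm.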"}, "HT-29 [4]": {"test_system": "HT-29", "test": "Pro-inflammatory activity in NFkappaB-GFP transfected human HT-29 cells at 25 to 400 uM after 24 hrs by propidium iodide staining-based flow cytometric analysis", "format": "ADME, cell-based", "details": "ht-29, 24 h", "in_short": "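Reporter HT-29-NF-κB-hrGFP cells given compound alone, without TNF-α, for 18–24 h at 37 °C after the same 2 h pre-incubation. GFP-positive live (propidium iodide-excluding) cells counted by flow cytometry; IL-8 in supernatant measured by bead-based flow cytometry.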"}, "Glycine max": {"test_system": "Glycine max", "test": "Inhibition of soybean lipoxygenase using arachidonic acid as substrate at 50 uM", "in_short": "(§2)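 Soybean 15-lipoxygenase kit assay, arachidonic acid substrate, H2O2 as lipoxygenating agent in 0.1 M Tris-HCl pH 7.4. Single-point screen at 50 µM. IC50 found by varying concentration over 10–100 µM. Quercetin at 4 µM as positive control; duplicate means; Student t-test.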"}, "[5]": {"test": "Cytotoxicity against mouse […] cells after 48 hrs by MTT assay", "format": "cell-based", "in_short": "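J774 macrophages in DMEM (4 mM L-glutamine, 10% heat-inactivated FBS) were seeded at 1 × 10^5 cells/well and grown for 48 h at 37 °C, 5% CO2. They were then exposed to compounds at 25–400 µM for 48 h. MTT (0.1 mg/mL final) was added for 3 h, formazan was dissolved in DMSO/glycine buffer pH 10.5, and absorbance was read at 560 nm to give an IC50.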"}, "[6]": {"test": "Induction of NO release in 0.1 M Tris-HCl and 0.1 mM DTPA at pH 7.4 measured for 20 mins in presence of cysteine", "format": "physicochemical", "details": "buffer, pH 7.4, 20 min", "in_short": "(§3)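 Electrochemical NO detection with an ISO-NOP sensor. Compounds in DMSO added to 0.1 M Tris-HCl, 0.1 mM DTPA at pH 7.4 or 8.3. Cysteine (300 or 100 µM) added and NO recorded for 20 min at 25 or 37 °C; compound:Cys ratio 1:1 at 25 °C, with 3:1 and 37 °C runs also made.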"}, "HT-29 [7]": {"test_system": "HT-29", "test": "Inhibition of TNF-alpha-induced NFkappaB activation expressed in human HT-29 cells coexpressing hrGFP at 20 uM after 24 hrs by propidium iodide staining-based flow cytometric analysis relative to control", "format": "cell-based", "in_short": "as §1"}, "HT-29 [8]": {"test_system": "HT-29", "test": "Inhibition of NF-kappaB activation expressed in human HT-29 cells assessed as inhibition of TNFalpha-stimulated IL8 release at 20 uM after 24 hrs by flow cytometric analysis relative to control", "format": "cell-based", "in_short": "(§4)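 Reporter HT-29-NF-κB-hrGFP cells pretreated 2 h with compound (DMSO <0.5%) at the highest concentration with 100% survival, then stimulated with TNF-α (3 ng/mL final) for 18–24 h at 37 °C. IL-8 in clarified supernatant measured by flow cytometric bead assay (500 events). Expressed as % of TNF-α/DMSO control ± SD; thalidomide as reference.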"}, "HT-29 [9]": {"test_system": "HT-29", "test": "Inhibition of TNFalpha-induced NF-kappaB activation expressed in human HT-29 cells coexpressing hrGFP at 200 uM after 24 hrs by propidium iodide staining-based flow cytometric analysis relative to control", "format": "cell-based", "in_short": "as §1"}, "[10]": {"biological_target": "T1, Prostaglandin G/H synthase 1 (Ovis aries) (UniProt P05979)", "T1 sequence (whole entry)": "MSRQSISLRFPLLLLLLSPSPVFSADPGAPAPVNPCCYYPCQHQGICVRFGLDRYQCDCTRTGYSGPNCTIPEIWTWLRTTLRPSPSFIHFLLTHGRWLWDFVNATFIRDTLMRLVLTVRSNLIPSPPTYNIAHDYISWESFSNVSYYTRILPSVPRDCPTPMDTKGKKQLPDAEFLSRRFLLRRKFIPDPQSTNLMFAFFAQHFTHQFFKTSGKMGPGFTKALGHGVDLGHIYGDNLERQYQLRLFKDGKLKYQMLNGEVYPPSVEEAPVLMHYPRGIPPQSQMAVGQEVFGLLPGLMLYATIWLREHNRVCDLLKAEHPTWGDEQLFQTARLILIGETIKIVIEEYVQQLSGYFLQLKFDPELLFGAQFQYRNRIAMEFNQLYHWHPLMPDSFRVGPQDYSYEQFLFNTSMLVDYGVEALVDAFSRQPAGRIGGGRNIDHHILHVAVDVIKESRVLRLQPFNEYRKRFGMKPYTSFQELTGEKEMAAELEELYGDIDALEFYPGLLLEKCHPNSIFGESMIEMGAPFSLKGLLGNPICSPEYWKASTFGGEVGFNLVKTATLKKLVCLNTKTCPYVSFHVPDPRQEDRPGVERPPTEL", "details": "0.1 uM"}, "Mus musculus": {"test_system": "Mus musculus", "test": "Analgesic activity in albino mouse assessed as inhibition of acetic acid-induced abdominal constriction at 100 umol/kg, po administered 1 hr before acetic acid challenge measured after 60 mins relative to control", "format": "functional", "details": "Abdomen", "in_short": "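Albino mice of both sexes (18–23 g) were dosed orally as a suspension in 5% arabic gum in saline, with vehicle controls. After 1 h they received 0.6% acetic acid ip (0.1 mL/10 g). Constrictions were counted for 20 min starting 10 min after injection. Data are % inhibition vs vehicle, mean ± SEM, Student t-test.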"}, "Rattus norvegicus": {"test_system": "Rattus norvegicus", "test": "Antiinflammatory activity in albino rat assessed as inhibition of carrageenan-induced paw edema at 100 umol/kg, po administered 1 hr before carrageenan challenge measured after 3 hrs by plethysmometric analysis relative to control", "format": "functional", "in_short": "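Albino rats of both sexes (150–200 g) were dosed orally as a suspension in 1% Tween 80 in saline, with vehicle controls. After 1 h, 0.1 mL 1% carrageenan or saline was injected subplantar. Paw volume was read by glass plethysmometer at 3 h. Edema = carrageenan-paw minus saline-paw volume; % inhibition vs vehicle; Student t-test.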"}, "[11]": {"test": "Inhibition of soybean lipoxygenase using arachidonic acid as substrate", "design": "species or system Glycine max", "in_short": "as §2"}, "Salmonella typhimurium [12]": {"test_system": "Salmonella typhimurium", "test": "Induction of mutagenesis in Salmonella Typhimurium TA98 assessed as number of revertants at 3.1 to 250 ug/plate in absence of mouse liver S9 fraction", "format": "toxicity, organism-based", "details": "salmonella enterica subsp. enterica serovar typhimurium", "in_short": "(§5)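 S. typhimurium TA98, plate incorporation on minimal glucose (Vogel-Bonner) agar. Compounds were in DMSO, dosed in triplicate with a top non-toxic dose of 250 or 350 µg/plate. Runs were without S9 (positive control 4-nitro-o-phenylenediamine, 20 µg/plate) or with 500 µL Aroclor-induced mouse liver S9 (positive control 2-aminofluorene, 10 µg/plate), plus a DMSO control. Revertants were counted manually; mutagenic means ≥2-fold spontaneous revertants at two consecutive doses.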"}, "[13]": {"test": "Induction of NO release in 0.1 M Tris-HCl and 0.1 mM DTPA at pH 8.3 measured for 20 mins in presence of cysteine", "format": "physicochemical", "details": "buffer, pH 8.3, 20 min", "in_short": "as §3"}, "HT-29 [14]": {"test_system": "HT-29", "test": "Inhibition of TNFalpha-induced NF-kappaB activation expressed in human HT-29 cells coexpressing hrGFP at 400 uM after 24 hrs by propidium iodide staining-based flow cytometric analysis relative to control", "format": "cell-based", "in_short": "as §1"}, "HT-29 [15]": {"test_system": "HT-29", "test": "Inhibition of NF-kappaB activation expressed in human HT-29 cells assessed as inhibition of TNFalpha-stimulated IL8 release at 400 uM after 24 hrs by flow cytometric analysis relative to control", "format": "cell-based", "in_short": "as §4"}, "Salmonella typhimurium [16]": {"test_system": "Salmonella typhimurium", "test": "Induction of mutagenesis in Salmonella Typhimurium TA98 assessed as number of revertants at 3.1 to 250 ug/plate in presence of mouse liver S9 fraction", "format": "toxicity, organism-based", "details": "salmonella enterica subsp. enterica serovar typhimurium", "in_short": "as §5"}}, "data": [{"compound": "Cc1c(C(=O)N/N=C/c2ccccc2O)no[n+]1[O-]", "values": [{"measurement": "solubility", "setting": "[1]", "result": "Insoluble"}, {"measurement": "NF-kappaB activity (% of TNF-alpha control)", "setting": "HT-29 [2]", "result": 55, "unit": "%"}, {"measurement": "MNTC at 24 h", "setting": "[3]", "result": 100, "unit": "µM"}, {"measurement": "Activity", "setting": "HT-29 [4]", "result": "Non-toxic"}, {"measurement": "inhibition", "setting": "Glycine max", "result": 37, "unit": "%"}, {"measurement": "IC50", "setting": "[5]", "result": 246, "unit": "µM"}]}, {"compound": "O=S(=O)(c1ccccc1)c1no[n+]([O-])c1S(=O)(=O)c1ccccc1", "values": [{"measurement": "Activity", "setting": "[6]", "result": 3700, "unit": "nM/min"}, {"measurement": "inhibition", "setting": "HT-29 [7]", "result": 6, "unit": "%"}, {"measurement": "MNTC at 24 h", "setting": "[3]", "result": 20, "unit": "µM"}, {"measurement": "Activity", "setting": "HT-29 [4]", "result": "Non-toxic"}, {"measurement": "inhibition", "setting": "HT-29 [8]", "result": 6, "unit": "%"}]}, {"compound": "Cc1[nH]cnc1C(=O)N/N=C/c1c(-c2ccccc2)no[n+]1[O-]", "values": [{"measurement": "MNTC at 24 h", "setting": "[3]", "result": 200, "unit": "µM"}, {"measurement": "Activity", "setting": "HT-29 [4]", "result": "Non-toxic"}, {"measurement": "inhibition", "setting": "HT-29 [9]", "result": 103, "unit": "%"}, {"measurement": "IC50", "setting": "[5]", "result": "> 400", "unit": "µM"}]}, {"compound": "COc1ccc2c(c1)c(CC(=O)O)c(C)n2C(=O)c1ccc(Cl)cc1", "note": "[INDOMETHACIN]", "values": [{"measurement": "inhibition", "setting": "[10]", "result": 49.7, "unit": "%"}, {"measurement": "inhibition in vivo at 100 µmol/kg", "setting": "Mus musculus", "result": 44, "unit": "%"}, {"measurement": "inhibition in vivo at 100 µmol/kg", "setting": "Rattus norvegicus", "result": 61, "unit": "%"}]}, {"compound": "Cc1c(C(=O)N/N=C/c2ccc(C(=O)O)cc2)no[n+]1[O-]", "values": [{"measurement": "IC50", "setting": "[11]", "result": 35, "unit": "µM"}, {"measurement": "Activity", "setting": "Salmonella typhimurium [12]", "result": "Non-toxic"}, {"measurement": "Activity", "setting": "[6]", "result": 1.04, "unit": "nM/min"}, {"measurement": "Activity", "setting": "[13]", "result": 0.19, "unit": "nM/min"}, {"measurement": "NF-kappaB activity (GFP-positive cells), % of TNF-alpha control", "setting": "HT-29 [14]", "result": 125, "unit": "%"}, {"measurement": "inhibition", "setting": "HT-29 [15]", "result": 53, "unit": "%"}, {"measurement": "inhibition in vivo at 100 µmol/kg", "setting": "Mus musculus", "result": 0, "unit": "%"}, {"measurement": "MNTC at 24 h", "setting": "[3]", "result": 400, "unit": "µM"}, {"measurement": "Activity", "setting": "HT-29 [4]", "result": "Non-toxic"}, {"measurement": "inhibition", "setting": "Glycine max", "result": 74, "unit": "%"}, {"measurement": "inhibition in vivo at 100 µmol/kg", "setting": "Rattus norvegicus", "result": 16, "unit": "%"}, {"measurement": "IC50", "setting": "[5]", "result": "> 400", "unit": "µM"}, {"measurement": "Activity", "setting": "Salmonella typhimurium [16]", "result": "Non-toxic"}]}]}
